OX1R antag-1: OX1R (HCRTR1) antagonists, primary screen, fluorescence, CHO/OX1R cells, Fluo-8 calcium, orexin A | inhibition, % at 5 µM | Fluo-8 calcium fluorescence | AID 434989, 2010 | 0.43% of 330,000 active;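 active = inhibition above its plate's threshold, mean inhibition of all tested compounds on the plate plus 3 SD, cut at about 37% in these data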;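 note: 0% = orexin A challenge wells and 100% = SB-334867-A antagonist wells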
EP2 antag: human EP2 receptor antagonists, primary screen, TR-FRET cAMP, C6 glioma cells. 0.52% of 260,000 active. Prostaglandin E2 receptor EP2 subtype (Homo sapiens), P43116. AID 1422, 2008. inhibition, % at 25 µM. C6 glioma cells expressing human EP2; cells stimulated with saturating PGE2;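 active = percent inhibition above 40 after rounding to a whole number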;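 note: rat C6 glioma host cells with rolipram phosphodiesterase inhibitor present; the protocol text gives 20 µM as final concentration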
Target sequence (P43116 whole entry, looked up): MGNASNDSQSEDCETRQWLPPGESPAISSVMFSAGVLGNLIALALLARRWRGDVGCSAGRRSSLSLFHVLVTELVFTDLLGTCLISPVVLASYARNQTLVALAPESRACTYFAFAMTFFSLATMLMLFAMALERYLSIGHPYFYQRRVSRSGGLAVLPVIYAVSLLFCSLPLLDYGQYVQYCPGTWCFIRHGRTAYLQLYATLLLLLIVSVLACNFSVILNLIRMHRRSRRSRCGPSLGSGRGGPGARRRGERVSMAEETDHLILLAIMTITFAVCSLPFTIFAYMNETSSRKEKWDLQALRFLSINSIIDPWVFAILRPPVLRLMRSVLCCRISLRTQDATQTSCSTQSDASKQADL
OX1R antag-2: antagonists of human orexin 1 receptor (OX1R); AID 485270, 2010; inhibition, % at 6.6 µM; Orexin/Hypocretin receptor type 1 (Homo sapiens), O43613; 1.8% of 330,000 active; OX1R-expressing cells, FRET antagonist read-out; in the data active = inhibition mostly above about 38%, no sharp cut-off; inactive = mostly below about 40%;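 note: 0% = agonist challenge alone and 100% = reference antagonist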
EP2 modulator: EP2 receptor modulators, cAMP readout, primary screen, cell-based, HTRF cAMP, PGE2 stimulation; Prostaglandin E2 receptor EP2 subtype (Homo sapiens), P43116; EP2-expressing cells, cAMP HTRF FRET, PGE2 co-stimulation; induction, % at 25 µM; 0.83% of 260,000 active;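 active = compounds whose cAMP rise, as percent of the full-agonist control response, exceeds 60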;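 note: rat C6 glioma line stably carrying human EP2 under a CMV promoter; the protocol text gives 20 µM as final concentration; 100% = response of wells given 1 µM PGE2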
GPR7 antag: GPR7 receptor antagonists, primary screen, cell-based, fluorescence, single concentration | GPR7-expressing cells, fluorescence antagonist assay | 1.1% of 290,000 active | AID 1861, 2009 | Neuropeptides B/W receptor type 1 (Homo sapiens), P48145 | inhibition, % at 4.4 µM; in the data active = inhibition above about 16%, passing the limit was not always enough;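 note: cells stimulated with the agonist NPW; 0% = agonist with vehicle and 100% = vehicle without agonist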
Target sequence (P48145 whole entry, looked up): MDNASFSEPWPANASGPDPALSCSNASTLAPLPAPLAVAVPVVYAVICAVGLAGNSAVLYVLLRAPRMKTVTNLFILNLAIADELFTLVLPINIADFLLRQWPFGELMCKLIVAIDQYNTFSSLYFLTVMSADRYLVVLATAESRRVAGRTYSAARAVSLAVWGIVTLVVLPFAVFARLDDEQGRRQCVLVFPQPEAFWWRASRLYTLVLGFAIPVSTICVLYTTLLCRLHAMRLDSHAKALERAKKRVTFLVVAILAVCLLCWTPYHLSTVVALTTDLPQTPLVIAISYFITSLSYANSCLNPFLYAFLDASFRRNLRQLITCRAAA
CHO parental Ca: ATP-evoked calcium signal inhibitors, parental CHO, primary screen, counter-screen for OX1R antagonist project, cell-based, fluorescence, Fluo-8 calcium dye | 0.63% of 330,000 active | inhibition, % at 5.6 µM | parental CHO-K1, ATP-induced calcium, Fluo-8 fluorescence;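 active = inhibition above that plate's mean sample inhibition plus 3 SD, cut at about 26% in these data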;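 note: 0% = ATP-challenged DMSO wells and 100% = DMSO wells without ATP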
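Material: parental CHO cells / Compound: single nominal dose of 5.6 µM per compound / Signal: Fluo-8 fluorescence / Replicates: singlicate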
The depositor's hits bear a star; · = no result given. This is a sample that favours compounds with a hit; in the whole collection about 3.7% have one here.

SMILES	OX1R antag-1	EP2 antag	OX1R antag-2	EP2 modulator	GPR7 antag	CHO parental Ca
Cc1ccc(C)c(NC(=O)c2oc3ccccc3c2C)c1	·	15.4	·	32.3	·	·
CSc1ncccc1C(=O)OCC(=O)c1ccc2c(c1)NC(=O)CO2	3.2	11.9	11.7	-11.4	-12.8	-2.1
Oc1ccc(N=Nc2ccc3c(c2)OCCO3)c2cccnc12	47.9*	10.7	21.1	-2.4	-5.9	44.7*
COCCSc1ccccc1C(=O)N1CCC(Cc2ccccc2)CC1	-13.4	1.3	14.5	27.1	-2.2	-17.8
O=C(CCNC(=O)c1ccc([N+](=O)[O-])cc1)Nc1ccc(F)cc1	-12.9	·	31.2	·	9.2	-5.3
Cc1cccc(C)c1NC(=O)C1(N2C(=O)CC2c2ccccc2)CCCCC1 (centres undefined)	-26.9	3.4	40.5	19.8	18.4*	-18.8
COCCCNC(=O)CN1C(=O)/C(=C/c2ccccc2)Sc2ccccc21	-4.3	4.7	67.8*	-19.5	-7.6	0.6
Cc1cc2nc3c(=O)n(CCc4ccccc4)c(=O)[nH]c3nc2cc1N	18.1	5.5	16.2	-42.5	-0.8	29.8
O=C(CSc1nc2ccccc2c(=O)n1-c1ccccc1)N1CCc2ccccc2C1	-9.3	10.6	54.7*	-3.8	-5.5	-28.5
CC(=O)N1CCN(C(=O)c2cc3ccccc3o2)CC1	4.8	·	-3.9	·	-8.5	8.1
Cc1cc(-n2c(=O)c(C#N)cc3c(=O)n4cccc(C)c4nc32)no1	-5.5	1.8	36.0	51.4	-1.8	-4.2
COc1cccc(NC(=S)N(Cc2ccccn2)Cc2ccccc2Cl)c1	-26.8	7.2	43.0	36.6	0.5	-8.8
COC(=O)c1c(C)oc2ccc(NS(=O)(=O)c3cccs3)cc12	-3.4	6.9	40.5*	-45.0	-15.4	8.8
CC1CCC2(CC1)NC(=O)N(CC(=O)c1ccc(CNC(=O)C(C)(C)C)s1)C2=O (centres undefined)	13.8	·	34.6*	·	·	-17.1
COc1ccc(OC)c(CC(NC(C)=O)C(=O)NC2CCN(c3cc(C)nc4ncnn34)CC2)c1 (centres undefined)	-3.4	6.2	-0.5	13.9	-6.2	31.5*
CCCOc1ccc(Br)cc1CSC(=N)N	0.2	7.8	12.5	10.2	54.5*	14.1
COc1cc(NC(=O)c2cc3c(C)nc4ccccc4c3o2)cc(OC)c1OC	-38.8	10.1	7.9	-59.1	-7.7	-12.8
CC(C)c1ccccc1-n1c(SCC(=O)N2CCc3ccccc3C2)nc2ccccc2c1=O	23.8	10.4	73.3*	0.5	18.3	-13.2
Cn1cc(S(=O)(=O)Nc2ccc(Br)cc2F)c(=O)n(C)c1=O	-7.2	8.1	-1.7	8.6	-3.0	-8.2
CSC1=C(C#N)C(c2cccs2)CC(=O)N1C (centres undefined)	·	·	·	·	6.2	·
O=C(Nc1ncc([N+](=O)[O-])s1)c1cccs1	7.1	·	74.9*	·	-3.7	2.3
COC(=O)[C@H]1[C@@H]2C[C@H]3c4[nH]c5ccccc5c4CCN3C[C@H]2CC[C@@H]1O	·	41.2*	·	9.5	·	·
CCC(C)Sc1cccc(-c2nc3ccc(C)cn3c2NCc2ccccc2)c1 (centres undefined)	61.5*	·	44.0	·	·	49.2*
O=C(O)c1ccccc1C(=O)OCCCc1ccncc1	-4.1	·	15.0	·	·	-10.9
Cc1cc(/C=C2\C(=N)N3N=CSC3=NC2=O)c(C)n1Cc1ccccc1	-21.5	4.9	23.9	-29.7	-6.5	3.1
SMILES	OX1R antag-1	EP2 antag	OX1R antag-2	EP2 modulator	GPR7 antag	CHO parental Ca
O=C(COC(=O)c1ccccc1[N+](=O)[O-])c1ccc(C2CCCCC2)cc1	14.1	10.8	39.1	12.9	-12.7	47.0*
O=C1C=C(NCCN2CCOCC2)C(=O)c2cnccc21	0.8	18.7	114.7*	-25.1	-10.5	-3.7
O=c1[nH]cnc2c1nc(NCc1ccccc1)n2C1O[C@@H](CO)[C@H](O)[C@@H]1O (some centres undefined)	2.4	·	5.8	·	2.4	-7.2
O=C(c1ccccc1)c1ccccc1NC(=O)C1CCCN1Cc1ccccc1 (centres undefined)	-40.3	7.1	39.0	72.8*	-23.4	-48.1
CC(=O)c1ccc(N2CCN(S(=O)(=O)c3cccc4nonc34)CC2)cc1	-3.0	13.3	20.2	-40.4	-4.8	0.4
COc1ccc(Nc2c(-c3ccc(C)cc3)nc3cnccn23)cc1	-26.1	5.4	13.5	-65.0	16.6*	-13.6
CCOC(=O)c1[nH]c2c(c1C)C(=O)CC(c1ccco1)C2 (centres undefined)	-30.0	5.0	6.7	-7.3	10.1	-11.3
CCOC(=O)c1c(NC(=O)CSc2nc3ccccc3o2)sc(C)c1C	-31.3	5.0	11.7	37.9	-1.8	-29.6
COc1ccc(CNCCc2ccc(Cl)cc2)cc1OCc1ccccc1	2.1	7.5	7.8	6.5	5.7	41.8*
COCC1CCN(C(=O)C2CCC(=O)N(CCc3ccc(Cl)cc3)C2)CC1 (centres undefined)	-17.5	·	14.7	·	2.9	-17.8
Cn1c(=O)oc2cc(S(=O)(=O)N3CCC(C(=O)NCc4ccccc4)CC3)ccc21	-5.2	·	-1.0	·	-8.0	-3.3
COc1ccc(OC)c2c1sc(=NC(=O)c1ccco1)n2C	-25.1	11.4	21.3	-3.0	-6.2	-0.9
CCC(C)Nc1nc2c(c(=O)n(C)c(=O)n2C)n1Cc1cccc(C)c1 (centres undefined)	-4.8	5.2	8.9	19.2	-5.0	-6.2
CC(C)c1cc(=O)n2[nH]c(SCc3ccccc3Cl)nc2n1	6.0	·	2.1	·	2.9	-15.6
S=c1[nH]nc(-c2cccs2)n1/N=C/c1cn(-c2ccccc2)nc1-c1cccs1	-34.8	7.4	3.7	85.6*	-11.9	-32.3
c1ccc(CNc2nc(-c3cccs3)nc3ccccc23)nc1	-1.4	6.1	53.6*	2.5	-3.2	-17.3
CCOC(=O)C1=C(N)N2C(=O)C(C)SC2=C(C(=O)OCC)C1c1ccccc1 (centres undefined)	-21.4	8.6	-1.5	62.3*	-5.2	-6.2
C=C1N(C)c2cc([N+](=O)[O-])c(N)cc2C1(C)C	-22.4	7.4	56.3*	-38.7	-6.7	-7.9
CCc1cccc(NC(=O)COC(=O)c2cc([N+](=O)[O-])ccc2N2CCOCC2)c1	-19.2	·	31.2	·	·	-17.4
Cc1nn(CC(=O)NC2CCC(C)CC2)c(=O)c(C#N)c1C (centres undefined)	-4.7	·	44.2*	·	·	-3.3
Clc1ccc(Oc2cnns2)c(Cl)c1	-0.5	12.8	27.3	17.7	0.0	-4.7
CCOC(=O)Cn1c(=N)n(CCOc2ccc3ccccc3c2)c2ccccc21	-8.4	17.8	5.8	-46.7	20.8*	-4.0

Assay outcomes (PubChem)
